Bioassay records (PubChem BioAssay)
SENP8 block-1 – SENP8 protease inhibition | Q96LD8 | purified SENP8, Z-RLRGG-aminoluciferin cleavage, luminescence | inhibition, % at 10 µM | hit rate 1.2% among 330,000 | AID 2540; in the data active = inhibition above about 50%
SENP7 inh – blocks the human protease SENP7; Q9BQF6; recombinant SENP7, Z-RLRGG-aminoluciferin luminescence, 40 min; inhibition, % at 5 µM; hit rate 1.5% among 330,000; AID 434973;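 active = inhibition above about 50% at the single test dose, limit read from the data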
SENP8 block-2 – SENP8 (human) protease inhibition. recombinant SENP8, Nedd8 substrate fluorescence. inhibition, % at 20 µM. hit rate 0.64% among 360,000. AID 602440; in the data active = inhibition mostly above about 40%, no sharp cut-off; inactive = mostly below about 27%
UBC13 inh – inhibitors of human UBC13 polyubiquitin chain formation. P61088. hit rate 0.47% among 330,000. TR-FRET. inhibition, % at 20 µM; in the data active = inhibition above about 45%, passing the limit was not always enough
Apaf-1 inh – blocks human Apaf-1 apoptosome activity | inhibition, % at 20 µM | O14727 | hit rate 0.71% among 330,000 | reconstituted apoptosome caspase-3 activity, DEVD-Rh110 fluorescence; active = inhibition of at least 40% at 20 µM
Target sequence (O14727 whole entry, looked up): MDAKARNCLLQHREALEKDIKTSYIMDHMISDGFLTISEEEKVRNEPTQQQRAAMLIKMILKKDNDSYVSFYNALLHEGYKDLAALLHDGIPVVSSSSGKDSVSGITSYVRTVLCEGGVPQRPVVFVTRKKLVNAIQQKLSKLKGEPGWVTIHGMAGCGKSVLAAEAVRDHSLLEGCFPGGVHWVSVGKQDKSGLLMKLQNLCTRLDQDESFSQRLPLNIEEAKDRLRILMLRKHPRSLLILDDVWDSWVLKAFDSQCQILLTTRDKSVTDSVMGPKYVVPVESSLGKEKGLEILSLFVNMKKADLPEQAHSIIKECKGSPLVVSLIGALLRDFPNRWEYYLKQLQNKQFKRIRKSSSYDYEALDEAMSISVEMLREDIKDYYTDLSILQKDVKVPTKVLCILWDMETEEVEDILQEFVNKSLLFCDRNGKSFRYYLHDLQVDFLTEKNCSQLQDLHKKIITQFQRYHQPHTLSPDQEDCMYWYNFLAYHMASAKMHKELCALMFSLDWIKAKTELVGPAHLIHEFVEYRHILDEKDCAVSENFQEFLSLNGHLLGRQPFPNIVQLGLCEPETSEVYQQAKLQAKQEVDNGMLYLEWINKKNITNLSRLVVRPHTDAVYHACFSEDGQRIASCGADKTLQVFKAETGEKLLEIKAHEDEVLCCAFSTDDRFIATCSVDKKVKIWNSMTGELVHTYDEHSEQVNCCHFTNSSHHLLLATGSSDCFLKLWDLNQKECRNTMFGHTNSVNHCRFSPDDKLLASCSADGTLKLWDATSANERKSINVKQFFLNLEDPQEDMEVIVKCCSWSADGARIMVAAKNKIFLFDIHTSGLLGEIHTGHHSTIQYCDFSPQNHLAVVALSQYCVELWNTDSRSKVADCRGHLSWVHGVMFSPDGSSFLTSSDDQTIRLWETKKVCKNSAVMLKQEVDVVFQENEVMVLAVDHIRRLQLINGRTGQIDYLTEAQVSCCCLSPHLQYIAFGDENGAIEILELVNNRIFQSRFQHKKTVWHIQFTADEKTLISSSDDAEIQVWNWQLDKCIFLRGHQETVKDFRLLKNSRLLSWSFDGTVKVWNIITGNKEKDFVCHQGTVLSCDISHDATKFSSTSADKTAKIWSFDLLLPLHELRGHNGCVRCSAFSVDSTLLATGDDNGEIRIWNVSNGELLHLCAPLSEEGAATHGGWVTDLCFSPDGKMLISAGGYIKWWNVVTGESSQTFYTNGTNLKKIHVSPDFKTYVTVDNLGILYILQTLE
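Medium: Hepes buffer, pH 7.5 / System: biochemical Apaf-1 apoptosome reconstitution / Measured by: Rh110 fluorescence, excitation 480 nm, emission 540 nm / Times: compound with Apaf-1, dATP, procaspase-3 30 min, then 50 min reaction, room temperature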
SENP6 inh – blocks the human protease SENP6; hit rate 1.8% among 330,000; AID 2599; Recombinant SENP6 catalytic domain, aminoluciferin luminescence; Q9GZR1; inhibition, % at 10 µM;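 active = inhibition above about 50% at the single tested dose, limit read from the data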
SENP8 conf – confirmation of human SENP8 protease inhibitors. AID 624319. purified SENP8, Nedd8-AMC/pro-Nedd8 cleavage fluorescence, 30 min. shares compounds with SENP8 block-2. hit rate 15% among 1,400. inhibition, % at 25 µM; in the data active = inhibition mostly above about 39%, no sharp cut-off; inactive = mostly below about 34%
Of the large screens only hits and unclear results are named; the others gave an inactive call (follow-up assays come after a bar, where shown). Shown are actives, neighbours in structure and some others; about 3% of the full set was active somewhere.

COc1ccc(NCc2nnc(SCC(=O)N3CCCc4ccccc43)n2C)cc1	SENP8 block-2 60 | SENP8 conf inactive
CSc1ccc(Cn2c(C)c(C(=O)NCc3ccco3)sc2=O)cc1	none (no result: SENP8 block-1, SENP7 inh, UBC13 inh, Apaf-1 inh, SENP6 inh)
O=C1OC(N2C(=O)CC[C@H]2C(=O)Nc2ccc(Br)cc2F)c2ccccc21 (some centres undefined)	SENP8 block-2 54 | SENP8 conf inactive
CS(=O)(=O)Nc1cccc(-c2cc(NC=O)c3ncc(-c4ccc(F)c(Cl)c4)n3c2)c1	none (no result: SENP8 block-1, SENP7 inh, UBC13 inh, Apaf-1 inh, SENP6 inh)
O=C(NNc1ccccc1[N+](=O)[O-])Nc1cccc(Cl)c1	SENP8 block-2 40 | SENP8 conf inactive
Cc1cc(C)c(NC(=O)c2ccc(CN3CCc4ccccc4C3)cc2)c(C)c1	SENP8 block-2 45 | SENP8 conf inactive
COc1cc(OC)cc(C(=O)NC(=S)Nc2ccc(N3CCCC3)cc2)c1	SENP8 block-2 43 | SENP8 conf inactive
O=[N+]([O-])c1ccc(C=NNC(=S)NN=Cc2ccc([N+](=O)[O-])cc2)cc1	SENP8 block-2 70 (no result: SENP8 block-1, SENP7 inh, UBC13 inh, Apaf-1 inh, SENP6 inh) | SENP8 conf inactive
Cc1ccc(C(=O)N2CCc3ccccc32)cc1	none
CC1CCC(C(O)(C(=O)c2ccccc2)c2ccccc2)C(=O)C1 (centres undefined)	none (no result: SENP8 block-1, SENP7 inh, UBC13 inh, Apaf-1 inh, SENP6 inh)
CC(=O)Nc1cccc(-c2ccnc3c2CC(C)(C(=O)NCc2ccc(F)c(F)c2)O3)c1 (centres undefined)	none (no result: SENP8 block-1, SENP7 inh, UBC13 inh, Apaf-1 inh, SENP6 inh)
CCCCN1CCCCC1(C)C(=O)NCc1ccc2c(c1)OCO2 (centres undefined)	none (no result: SENP8 block-1, SENP7 inh, UBC13 inh, Apaf-1 inh, SENP6 inh)
CC(Nc1cc(N2CCCC2)ccc1[N+](=O)[O-])c1ccccc1 (centres undefined)	SENP8 block-2 45 | SENP8 conf inactive
COCCNC(=O)C1(C)CCCN(Cc2cn(C)c3ccccc23)C1 (centres undefined)	none (no result: SENP8 block-1, SENP7 inh, UBC13 inh, Apaf-1 inh, SENP6 inh)
O=C1Nc2ccccc2C1=O	SENP8 block-2 44 | SENP8 conf inactive
Cc1onc(-c2ccccc2Cl)c1-c1nc(-c2ccccn2)no1	SENP8 block-2 41 | SENP8 conf inactive
COc1ccc2c(c1)C(=O)N(c1ccc(C)cc1C)C(=O)C2	none
CCc1nc2ccc(C(=O)Nc3cc(-c4ccccc4)ccc3OC)cn2c1N(CCN(C)C)CC1CC1	none (no result: SENP8 block-1, SENP7 inh, UBC13 inh, Apaf-1 inh, SENP6 inh)
Oc1ccc(C[C@@H]2CNCCN2CCc2cccc3ccccc23)cc1	none
O=C(NC1CCCCC1)C(c1ccnc2ccccc12)N1CCc2ccccc2C1 (centres undefined)	SENP8 block-2 51 (no result: SENP8 block-1, SENP7 inh, UBC13 inh, Apaf-1 inh, SENP6 inh) | SENP8 conf 91
Cc1ccc(C)c(N(C(=O)c2snc(C(N)=O)c2N)C(C(=O)NCC2CCCO2)c2cccs2)c1 (centres undefined)	none
O=[N+]([O-])c1ccc(N/N=C2\CC3CC=CC23)c([N+](=O)[O-])c1 (centres undefined)	SENP8 block-2 40 | SENP8 conf inactive
CCC(c1nc2ccccc2[nH]1)N(CCCn1ccnc1)C(=O)c1ccc(C(F)(F)F)cc1 (centres undefined)	none (no result: SENP8 block-1, SENP7 inh, UBC13 inh, Apaf-1 inh, SENP6 inh)
CC(C)(C)C(c1nc2ccccc2[nH]1)n1c(-c2ccsc2)nc2ccccc21 (centres undefined)	none (no result: SENP8 block-1, SENP7 inh, UBC13 inh, Apaf-1 inh, SENP6 inh)
CCOc1ccccc1C(=O)NCC(=O)N(C)CC(=O)Nc1ccc(N2CCOCC2)cc1	none (no result: SENP8 block-1, SENP7 inh, UBC13 inh, Apaf-1 inh, SENP6 inh)
Cc1ccc(-c2nnc(-c3ccncc3)n2-c2ccc(C)cc2)cc1	SENP8 block-2 62 | SENP8 conf inactive
Cc1cccc(Nc2nc(N3CCN(C)CC3)nc(N)c2[N+](=O)[O-])c1	SENP8 block-2 40 | SENP8 conf inactive
COc1ccc(OC)c(S(=O)(=O)N(C)CC(=O)N2CCc3ccccc3C2)c1	SENP8 block-2 58 | SENP8 conf 71
COc1ccccc1C(=O)Nc1nc2ccc(S(C)(=O)=O)cc2s1	none
COc1c(O)cc(O)c2c(=O)cc(-c3ccccc3)oc12	SENP8 block-2 69 | SENP8 conf inactive
N#C/C(=N\Nc1ccc(F)cc1)C(=O)C1CC1	none
COC(=O)CN1C(=O)S/C(=C/c2ccc(N3CCCCC3)o2)C1=O	SENP8 block-2 42 | SENP8 conf inactive
c1ccc(CNc2ncnc3c2cnn3-c2ccccc2)cc1	none
CCn1c(C)cc(C(=O)COC(=O)c2cccnc2SC)c1C	none
Cc1cnc(CNC(=O)c2csc([C@@H]3O[C@H](CO)[C@H](O)[C@H](O)[C@H]3O)n2)cn1	none (no result: SENP8 block-1, SENP7 inh, UBC13 inh, Apaf-1 inh, SENP6 inh)
COc1ccc(NS(=O)(=O)NC(=O)c2c(C)n(C)c3ccccc23)cc1	SENP8 block-2 39 | SENP8 conf inactive
O=C1NC[C@@H](Cc2cccc3ccccc23)N(CC2(c3ccccc3)CC2)C1=O	none
COc1ccc(CNC(=O)c2cn(Cc3ccc(S(=O)(=O)N(C)C)cc3)c(=O)s2)cc1	none (no result: SENP8 block-1, SENP7 inh, UBC13 inh, Apaf-1 inh, SENP6 inh)
O=C1c2ccccc2[C@@H]2CC(O)C(O)CCN12 (some centres undefined)	none (no result: SENP8 block-1, UBC13 inh, SENP6 inh)
Cc1ccc(NC(=O)NC2(C(=O)NCc3ccco3)CCCCC2)cc1	SENP8 block-2 40 | SENP8 conf inactive
Cc1cccc(NS(=O)(=O)c2cc(C(=O)OCC(=O)Nc3cc(C)on3)ccc2C)c1	SENP8 block-2 41 | SENP8 conf inactive
CCOC(=O)[C@]12CCCC=C1N(CCc1ccc(OC)c(OC)c1)C(=O)[C@H](CC(=O)NCC13CC4CC(CC(C4)C1)C3)C2	none (no result: SENP8 block-1, SENP7 inh, UBC13 inh, Apaf-1 inh, SENP6 inh)
Cc1ccccc1CNC(=O)c1csc([C@@H]2C[C@H](O)[C@@H](CO)O2)n1	none (no result: SENP8 block-1, SENP7 inh, UBC13 inh, Apaf-1 inh, SENP6 inh)
COc1cccc(N/C=C/C(=O)c2ccc(Cl)cc2)c1	none (no result: SENP8 block-1, SENP7 inh, UBC13 inh, Apaf-1 inh, SENP6 inh)
CCOc1cc(C(c2c(C)[nH][nH]c2=O)c2c(C)[nH][nH]c2=O)ccc1O	SENP8 block-2 47 | SENP8 conf 53
CC(O)(c1cccnc1)c1nc(-c2ccc(F)c(Cl)c2)cs1 (centres undefined)	none (no result: SENP8 block-1, SENP7 inh, UBC13 inh, Apaf-1 inh, SENP6 inh)
COc1cc(OC)nc(Nc2nc(C(N)Cc3ccc(Cl)cc3)cs2)n1 (centres undefined)	none (no result: SENP8 block-1, SENP7 inh, UBC13 inh, Apaf-1 inh, SENP6 inh)
O=C(NCc1ccc2c(c1)OCO2)c1ccc(CN2CCc3ccccc3C2)cc1	SENP8 block-2 42 | SENP8 conf inactive
CCC(=O)Nc1ccc(S(=O)(=O)NC[C@H]2O[C@@H](n3cc(C)c(=O)[nH]c3=O)C[C@@H]2O)cc1	none (no result: SENP8 block-1, SENP7 inh, UBC13 inh, Apaf-1 inh, SENP6 inh)
Cc1nc(-[n+]2nc(-c3ccncc3)nn2-c2ccccc2)sc1C	SENP8 block-2 41 (no result: SENP8 block-1, SENP7 inh, UBC13 inh, Apaf-1 inh, SENP6 inh) | SENP8 conf inactive
